Results published in ChEMBL document CHEMBL4251566 (Eur J Med Chem, 2018).

Test system: Ramos
Experiment: Antiproliferative activity against human Ramos cells after 72 hrs by CCK-8 assay

Row | IC50 [µM] | SMILES
1 | 18.5 | C=CC(=O)Nc1cccc(Nc2nc(Nc3ccc(OCCCN4CCN(CC)CC4)cc3C)ncc2F)c1
2 | 25.6 | C=CC(=O)Nc1cccc(Nc2nc(Nc3ccc(OCC(=O)N4CCOCC4)cc3)ncc2Cl)c1
3 | 5.72 | C=CC(=O)Nc1cccc(Nc2nc(Nc3ccc(OCCCN4CCN(CC)CC4)c(Cl)c3)ncc2Cl)c1
4 | > 40 | C=CC(=O)Nc1cccc(Nc2nc(Nc3ccc(OCC(=O)N4CCOCC4)c(OC)c3)ncc2Cl)c1
5 | 18.7 | C=CC(=O)Nc1cccc(Nc2nc(Nc3ccc(OCCCN4CCOCC4)cc3C)ncc2Cl)c1
6 | 11.3 | C=CC(=O)Nc1cccc(Nc2nc(Nc3ccc(OC)c(OCCCN4CCOCC4)c3)ncc2F)c1
7 | 14.4 | C=CC(=O)Nc1cccc(Nc2nc(Nc3ccc(OCCCN4CCN(CC)CC4)cc3C)ncc2Cl)c1

Biological target: Tyrosine-protein kinase BTK (Homo sapiens, UniProt Q06187)
Experiment: Inhibition of recombinant full-length N-terminal His-tagged human BTK expressed in baculovirus infected Sf9 insect cells using Poly(4:1 Glu,Tyr) peptide substrate incubated for 60 mins by ADP-Glo luminescence assay

Sequence of Tyrosine-protein kinase BTK (Q06187 whole entry): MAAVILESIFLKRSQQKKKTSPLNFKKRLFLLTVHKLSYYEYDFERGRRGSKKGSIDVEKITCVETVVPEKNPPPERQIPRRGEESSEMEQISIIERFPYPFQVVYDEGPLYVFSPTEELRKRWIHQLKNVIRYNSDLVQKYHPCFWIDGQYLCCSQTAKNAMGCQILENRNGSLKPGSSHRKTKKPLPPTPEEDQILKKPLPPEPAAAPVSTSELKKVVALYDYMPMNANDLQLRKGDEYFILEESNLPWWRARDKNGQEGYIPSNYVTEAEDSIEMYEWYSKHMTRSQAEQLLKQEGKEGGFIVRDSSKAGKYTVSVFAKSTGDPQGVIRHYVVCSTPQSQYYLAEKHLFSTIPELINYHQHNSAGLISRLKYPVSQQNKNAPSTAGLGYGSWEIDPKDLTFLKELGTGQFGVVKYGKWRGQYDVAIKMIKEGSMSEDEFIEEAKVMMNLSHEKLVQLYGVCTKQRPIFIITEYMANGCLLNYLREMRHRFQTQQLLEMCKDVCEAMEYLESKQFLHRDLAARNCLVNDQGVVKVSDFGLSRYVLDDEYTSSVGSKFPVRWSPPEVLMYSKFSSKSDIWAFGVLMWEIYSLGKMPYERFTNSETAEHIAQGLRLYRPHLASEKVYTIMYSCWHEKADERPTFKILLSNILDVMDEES

Row | IC50 [µM] | SMILES
8 | 0.09 | C=CC(=O)Nc1cccc(Nc2nc(Nc3ccc(OCCCN4CCN(CC)CC4)cc3C)ncc2F)c1
9 | 0.001 | C=CC(=O)Nc1cccc(Nc2nc(Nc3ccc(OCC(=O)N4CCOCC4)cc3)ncc2Cl)c1
10 | 0.0005 | C=CC(=O)Nc1cccc(Nc2nc(Nc3ccc(OCCCN4CCN(CC)CC4)c(Cl)c3)ncc2Cl)c1
11 | 0.0105 | C=CC(=O)Nc1cccc(Nc2nc(Nc3ccc(OCC(=O)N4CCOCC4)c(OC)c3)ncc2Cl)c1
12 | 0.0893 | C=CC(=O)Nc1cccc(Nc2nc(Nc3ccc(OCCCN4CCOCC4)cc3C)ncc2Cl)c1
13 | 0.0007 | C=CC(=O)Nc1cccc(Nc2nc(Nc3ccc(OC)c(OCCCN4CCOCC4)c3)ncc2F)c1
14 | > 0.1 | C=CC(=O)Nc1cccc(Nc2nc(Nc3ccc(OCCCN4CCN(CC)CC4)cc3C)ncc2Cl)c1

Test system: NAMALVA
Experiment: Antiproliferative activity against human NAMALWA cells after 72 hrs by CCK-8 assay
Assay type: functional, cell-based
Method in brief: (§1)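 CCK-8 viability assay. Cells were seeded at 3000/well in RPMI-1640 with 10% FBS at 37 °C, 5% CO2, for 4 h before treatment. Exposure was 72 h at five concentrations (1.25, 5, 10, 20, 40 µM), each in five replicates. Absorbance was read at 450 nm. IC50 came from dose-response curves, as the mean of at least three separate experiments.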

Row | SMILES | IC50 [µM]
15 | C=CC(=O)Nc1cccc(Nc2nc(Nc3ccc(OCCCN4CCN(CC)CC4)cc3C)ncc2F)c1 | 26.6
16 | C=CC(=O)Nc1cccc(Nc2nc(Nc3ccc(OCC(=O)N4CCOCC4)cc3)ncc2Cl)c1 | 4.42
17 | C=CC(=O)Nc1cccc(Nc2nc(Nc3ccc(OCCCN4CCN(CC)CC4)c(Cl)c3)ncc2Cl)c1 | 2.41
18 | C=CC(=O)Nc1cccc(Nc2nc(Nc3ccc(OCC(=O)N4CCOCC4)c(OC)c3)ncc2Cl)c1 | 17.2
19 | C=CC(=O)Nc1cccc(Nc2nc(Nc3ccc(OCCCN4CCOCC4)cc3C)ncc2Cl)c1 | 28
20 | C=CC(=O)Nc1cccc(Nc2nc(Nc3ccc(OC)c(OCCCN4CCOCC4)c3)ncc2F)c1 | 3.17
21 | C=CC(=O)Nc1cccc(Nc2nc(Nc3ccc(OCCCN4CCN(CC)CC4)cc3C)ncc2Cl)c1 | 35.2

Biological target: T1, Tyrosine-protein kinase JAK3 (Homo sapiens, UniProt P52333)
T1 sequence (P52333 whole entry): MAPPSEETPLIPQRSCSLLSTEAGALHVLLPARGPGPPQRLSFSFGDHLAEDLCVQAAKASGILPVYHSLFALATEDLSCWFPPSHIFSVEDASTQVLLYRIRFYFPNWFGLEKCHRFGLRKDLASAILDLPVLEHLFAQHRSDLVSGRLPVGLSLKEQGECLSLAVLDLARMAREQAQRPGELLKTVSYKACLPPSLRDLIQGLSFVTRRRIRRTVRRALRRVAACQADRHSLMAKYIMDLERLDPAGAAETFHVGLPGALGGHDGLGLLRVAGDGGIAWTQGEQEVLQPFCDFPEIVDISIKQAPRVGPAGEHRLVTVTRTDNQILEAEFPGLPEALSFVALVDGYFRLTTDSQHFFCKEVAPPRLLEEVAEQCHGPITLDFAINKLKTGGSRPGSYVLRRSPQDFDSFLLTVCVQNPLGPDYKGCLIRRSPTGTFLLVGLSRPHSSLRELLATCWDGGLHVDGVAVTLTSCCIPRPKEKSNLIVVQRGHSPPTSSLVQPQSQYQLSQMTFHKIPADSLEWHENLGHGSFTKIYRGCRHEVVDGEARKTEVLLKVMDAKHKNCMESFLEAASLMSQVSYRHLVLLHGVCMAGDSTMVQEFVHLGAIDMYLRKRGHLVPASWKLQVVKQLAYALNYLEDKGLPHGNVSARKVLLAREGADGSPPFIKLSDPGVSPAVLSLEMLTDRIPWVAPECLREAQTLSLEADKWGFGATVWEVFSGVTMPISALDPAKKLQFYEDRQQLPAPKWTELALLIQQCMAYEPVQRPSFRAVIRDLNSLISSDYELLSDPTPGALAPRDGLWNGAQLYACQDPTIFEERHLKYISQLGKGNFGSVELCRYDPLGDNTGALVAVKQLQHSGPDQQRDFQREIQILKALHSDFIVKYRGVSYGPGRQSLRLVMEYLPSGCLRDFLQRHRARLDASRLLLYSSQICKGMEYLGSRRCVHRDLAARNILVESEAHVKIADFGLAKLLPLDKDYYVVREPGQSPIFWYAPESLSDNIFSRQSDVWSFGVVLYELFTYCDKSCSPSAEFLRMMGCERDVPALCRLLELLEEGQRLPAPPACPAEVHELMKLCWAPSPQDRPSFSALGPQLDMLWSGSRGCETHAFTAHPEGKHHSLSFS
Experiment: Inhibition of recombinant N-terminal GST-tagged human JAK3 (781 to end residues) expressed in baculovirus infected Sf9 insect cells using Poly(4:1 Glu,Tyr) peptide substrate incubated for 60 mins by ADP-Glo luminescence assay
Method in brief: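 ADP-Glo luminescent kinase assay. The kinase reaction ran 60 min at room temperature in 1× kinase buffer. ADP-Glo reagent was added to stop the reaction and deplete ATP, followed by 40 min at room temperature. Detection reagent then converted ADP to ATP for a luciferase readout, followed by 30 min at room temperature. Luminescence was integrated over 0.5–1 s, and IC50 came from curve fitting.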

Row | IC50 [µM] | SMILES
22 | > 0.1 | C=CC(=O)Nc1cccc(Nc2nc(Nc3ccc(OCCCN4CCN(CC)CC4)cc3C)ncc2F)c1
23 | 0.00139 | C=CC(=O)Nc1cccc(Nc2nc(Nc3ccc(OCC(=O)N4CCOCC4)cc3)ncc2Cl)c1
24 | 0.00091 | C=CC(=O)Nc1cccc(Nc2nc(Nc3ccc(OCCCN4CCN(CC)CC4)c(Cl)c3)ncc2Cl)c1
25 | 0.0216 | C=CC(=O)Nc1cccc(Nc2nc(Nc3ccc(OCC(=O)N4CCOCC4)c(OC)c3)ncc2Cl)c1
26 | > 0.1 | C=CC(=O)Nc1cccc(Nc2nc(Nc3ccc(OCCCN4CCOCC4)cc3C)ncc2Cl)c1
27 | 0.00095 | C=CC(=O)Nc1cccc(Nc2nc(Nc3ccc(OC)c(OCCCN4CCOCC4)c3)ncc2F)c1
28 | > 0.1 | C=CC(=O)Nc1cccc(Nc2nc(Nc3ccc(OCCCN4CCN(CC)CC4)cc3C)ncc2Cl)c1

Test system: Raji
Experiment: Antiproliferative activity against human Raji cells after 72 hrs by CCK-8 assay
Assay type: functional, cell-based
Method in brief: as §1

Row | IC50 [µM] | SMILES
29 | 26 | C=CC(=O)Nc1cccc(Nc2nc(Nc3ccc(OCCCN4CCN(CC)CC4)cc3C)ncc2F)c1
30 | 5.68 | C=CC(=O)Nc1cccc(Nc2nc(Nc3ccc(OCC(=O)N4CCOCC4)cc3)ncc2Cl)c1
31 | 11.4 | C=CC(=O)Nc1cccc(Nc2nc(Nc3ccc(OCCCN4CCN(CC)CC4)c(Cl)c3)ncc2Cl)c1
32 | 22.5 | C=CC(=O)Nc1cccc(Nc2nc(Nc3ccc(OCC(=O)N4CCOCC4)c(OC)c3)ncc2Cl)c1
33 | 25.5 | C=CC(=O)Nc1cccc(Nc2nc(Nc3ccc(OCCCN4CCOCC4)cc3C)ncc2Cl)c1
34 | 13.9 | C=CC(=O)Nc1cccc(Nc2nc(Nc3ccc(OC)c(OCCCN4CCOCC4)c3)ncc2F)c1
35 | 35.3 | C=CC(=O)Nc1cccc(Nc2nc(Nc3ccc(OCCCN4CCN(CC)CC4)cc3C)ncc2Cl)c1
